Holding throughout (type): cell-based
Test [1] deals with T1, ALK tyrosine kinase receptor (Homo sapiens, UniProt Q9UM73). Kind of test: Induction of ALK degradation in human NCI-H3122 cells at 250 nM after 16 hrs in presence of proteasome inhibitor carfilzomib by immunoblot method. Background: In western blotting, separated proteins are transferred to a membrane and probed.
Test [2] concerns the target T2, Aurora kinase A (Homo sapiens) (UniProt O14965).
T2 sequence (whole entry): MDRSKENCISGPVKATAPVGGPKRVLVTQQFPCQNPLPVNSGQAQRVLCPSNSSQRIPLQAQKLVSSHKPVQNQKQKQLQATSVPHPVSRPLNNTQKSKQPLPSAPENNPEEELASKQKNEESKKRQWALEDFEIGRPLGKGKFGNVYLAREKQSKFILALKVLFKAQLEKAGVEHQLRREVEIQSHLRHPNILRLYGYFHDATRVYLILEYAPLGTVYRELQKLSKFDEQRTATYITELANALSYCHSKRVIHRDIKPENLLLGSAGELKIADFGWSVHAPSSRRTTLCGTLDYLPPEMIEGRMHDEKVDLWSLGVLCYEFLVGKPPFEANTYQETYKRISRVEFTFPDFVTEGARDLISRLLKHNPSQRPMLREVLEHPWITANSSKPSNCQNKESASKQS
The test can be described thus: Induction of aurora A degradation in human NCI-H3122 cells at 250 nM after 16 hrs in presence of proteasome inhibitor carfilzomib by immunoblot method.

The target in test [3] is T1, ALK tyrosine kinase receptor. The test can be described thus: Induction of ALK degradation in human KARPAS299 cells at 250 nM after 16 hrs in presence of ALK inhibitor TAE684 by immunoblot method.
The target of test [4] is T2, Aurora kinase A (Homo sapiens). Kind of test: Induction of aurora A degradation in human Kelly cells at 10 to 160 nM after 16 hrs by immunoblot method. An outline of the steps:
(§1)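 Kelly and CHLA20 neuroblastoma cells were treated with dose titrations for 16 h, then Aurora A was detected by immunoblot. CHLA20 cells were always co-treated with 125 nM tariquidar, an ABCB1 inhibitor.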

The target is the same in test [5]. The test can be described thus: Induction of aurora A degradation in human CHLA20 cells at 10 to 160 nM after 16 hrs by immunoblot method. The gist of the method: as §1
The target is the same in test [6]. The test can be described thus: Induction of aurora A degradation in human NCI-H3122 cells at 0.01 to 1 uM after 16 hrs by immunoblot method. The gist of the method: (§2)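 H3122 (EML4-ALK NSCLC) and Karpas 299 (NPM-ALK ALCL) cells were exposed to dose titrations for 16 h. ALK and Aurora A levels were then assessed by immunoblot.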
Test [7] shares this target. Kind of test: Induction of aurora A degradation in human KARPAS299 cells at 0.01 to 1 uM after 16 hrs by immunoblot method. The gist of the method:
as §2

Test [8] addresses T1, ALK tyrosine kinase receptor. Kind of test: Induction of ALK degradation in human Kelly cells assessed as decrease in ALK phosphorylation at Y1507 at 250 nM after 6 to 48 hrs by immunoblot method.
The target is the same in test [9]. The test can be described thus: Induction of ALK degradation in human CHLA20 cells assessed as decrease in ALK phosphorylation at Y1507 at 250 nM after 6 to 48 hrs in presence of ABCB1 inhibitor tariquidar by immunoblot method.
In test [10] the target is Signal transducer and activator of transcription 3 (Homo sapiens) (UniProt P40763). The test can be described thus: Inhibition of STAT3 phosphorylation at Y705 in human Kelly cells at 250 nM after 6 to 48 hrs by immunoblot method.
Signal transducer and activator of transcription 3 (Homo sapiens), sequence (P40763 whole entry): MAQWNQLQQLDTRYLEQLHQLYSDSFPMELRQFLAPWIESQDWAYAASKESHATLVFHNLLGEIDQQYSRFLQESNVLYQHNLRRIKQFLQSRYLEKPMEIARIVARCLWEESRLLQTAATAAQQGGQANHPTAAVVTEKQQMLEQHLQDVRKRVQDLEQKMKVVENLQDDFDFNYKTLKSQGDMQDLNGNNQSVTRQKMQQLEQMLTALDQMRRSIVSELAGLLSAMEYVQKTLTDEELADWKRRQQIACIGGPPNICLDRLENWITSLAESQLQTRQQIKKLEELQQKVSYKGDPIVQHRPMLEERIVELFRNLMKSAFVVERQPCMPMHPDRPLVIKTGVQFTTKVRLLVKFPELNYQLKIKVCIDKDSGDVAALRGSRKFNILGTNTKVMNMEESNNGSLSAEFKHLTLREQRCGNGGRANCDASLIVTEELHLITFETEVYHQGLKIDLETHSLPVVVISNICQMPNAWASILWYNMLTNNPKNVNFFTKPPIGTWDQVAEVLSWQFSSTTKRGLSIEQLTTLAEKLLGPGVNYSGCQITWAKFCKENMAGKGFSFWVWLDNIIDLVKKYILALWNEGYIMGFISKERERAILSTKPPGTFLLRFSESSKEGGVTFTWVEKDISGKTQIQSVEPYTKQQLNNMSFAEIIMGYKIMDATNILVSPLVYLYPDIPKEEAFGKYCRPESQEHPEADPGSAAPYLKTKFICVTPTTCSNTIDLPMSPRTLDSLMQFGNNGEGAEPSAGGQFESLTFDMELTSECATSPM
For test [11] the target is unchanged. The test can be described thus: Inhibition of STAT3 phosphorylation at Y705 in human CHLA20 cells at 250 nM after 6 to 48 hrs in presence of ABCB1 inhibitor tariquidar by immunoblot method.

Activity calls are given as the source filed them. The rule behind the calls is not given here.

T1 sequence (Q9UM73 19-1620 limits assumed): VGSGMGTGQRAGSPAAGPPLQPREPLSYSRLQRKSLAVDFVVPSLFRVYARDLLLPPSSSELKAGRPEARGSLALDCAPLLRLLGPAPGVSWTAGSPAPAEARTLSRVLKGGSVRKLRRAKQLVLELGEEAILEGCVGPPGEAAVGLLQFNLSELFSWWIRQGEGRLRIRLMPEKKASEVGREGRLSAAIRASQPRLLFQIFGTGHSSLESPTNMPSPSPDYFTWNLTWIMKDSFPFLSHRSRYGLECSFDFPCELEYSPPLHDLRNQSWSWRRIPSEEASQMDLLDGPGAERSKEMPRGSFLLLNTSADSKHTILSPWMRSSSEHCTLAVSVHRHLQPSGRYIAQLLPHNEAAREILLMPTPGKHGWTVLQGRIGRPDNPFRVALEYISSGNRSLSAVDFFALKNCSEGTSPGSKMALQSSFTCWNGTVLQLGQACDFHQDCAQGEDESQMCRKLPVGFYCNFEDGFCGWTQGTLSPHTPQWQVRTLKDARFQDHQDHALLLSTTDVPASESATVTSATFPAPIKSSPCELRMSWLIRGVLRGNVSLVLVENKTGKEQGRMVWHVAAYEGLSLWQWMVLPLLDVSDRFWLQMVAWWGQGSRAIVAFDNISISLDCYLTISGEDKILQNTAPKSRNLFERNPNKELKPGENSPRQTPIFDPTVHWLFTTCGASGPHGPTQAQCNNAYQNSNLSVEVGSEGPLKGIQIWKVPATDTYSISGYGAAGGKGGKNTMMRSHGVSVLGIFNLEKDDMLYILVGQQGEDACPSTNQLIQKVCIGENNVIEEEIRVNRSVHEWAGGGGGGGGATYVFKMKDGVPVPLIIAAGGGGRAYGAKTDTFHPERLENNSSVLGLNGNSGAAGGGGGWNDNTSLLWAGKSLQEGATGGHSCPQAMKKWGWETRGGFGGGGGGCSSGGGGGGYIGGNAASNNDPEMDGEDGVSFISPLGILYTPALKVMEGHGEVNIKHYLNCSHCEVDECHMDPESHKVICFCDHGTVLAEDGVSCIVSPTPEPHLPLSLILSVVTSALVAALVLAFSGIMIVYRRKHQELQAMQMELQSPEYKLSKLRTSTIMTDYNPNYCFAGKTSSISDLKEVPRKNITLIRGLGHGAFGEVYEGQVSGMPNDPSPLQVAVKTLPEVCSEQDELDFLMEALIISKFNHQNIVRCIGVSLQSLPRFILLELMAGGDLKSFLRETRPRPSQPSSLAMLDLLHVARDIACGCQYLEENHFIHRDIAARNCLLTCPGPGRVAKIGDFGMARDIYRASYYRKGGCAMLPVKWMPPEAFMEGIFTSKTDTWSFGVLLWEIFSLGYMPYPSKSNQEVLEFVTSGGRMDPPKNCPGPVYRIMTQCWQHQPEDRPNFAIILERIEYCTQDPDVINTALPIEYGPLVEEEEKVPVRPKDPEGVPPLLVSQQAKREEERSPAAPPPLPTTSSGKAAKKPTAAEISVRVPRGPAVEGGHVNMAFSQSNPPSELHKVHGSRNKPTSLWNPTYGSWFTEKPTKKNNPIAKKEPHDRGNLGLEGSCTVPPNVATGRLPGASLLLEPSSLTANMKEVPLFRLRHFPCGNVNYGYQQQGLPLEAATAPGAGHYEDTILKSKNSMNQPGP

As to `COc1cc(N2CCN(CCOCCOCCNC(=O)CNc3cccc4c3C(=O)N(C3CCC(=O)NC3=O)C4=O)CC2)ccc1Nc1ncc(Cl)c(Nc2ccccc2S(=O)(=O)C(C)C)n1` (centres undefined), the outcome in test [1], in test [2] and in test [3] was inactive. The outcome in [4], in test [5], in [6] and in test [7] was Active.
On to `Cc1cc(Nc2ncc(Cl)c(Nc3ccccc3S(=O)(=O)C(C)C)n2)c(OC(C)C)cc1C1CCN(CCOCCOCCNC(=O)CNc2cccc3c2C(=O)N(C2CCC(=O)NC2=O)C3=O)CC1` (centres undefined), for which the outcome in [1], in test [2] and in test [3] was inactive. Further, the result in [8] and in test [9] was Active. Moreover, the inhibition entry in test [10] and in [11] was “Active” each time.
